Experiments:
[1] = target: Dipeptidyl peptidase 2 (Homo sapiens, UniProt Q9UHL4); test: Inhibition of N-terminal FLAG tagged human QPP expressed in Sf9 cells using Nle-Pro-AMC substrate after 30 mins by plate reader analysis
[2] = target: Dipeptidyl peptidase 8 (Homo sapiens, UniProt Q6V1X1); test: Inhibition of C-terminal His-tagged DPP8 (unknown origin) expressed in COS7 cells using H-Ala-Pro-pNA substrate preincubated for 15 mins; assay type: cell-based, COS-7
[3] = target: T1, Prolyl endopeptidase FAP (Bos taurus, UniProt A5D7B7); test: Inhibition of bovine serum FAP
T1 sequence (A5D7B7 whole entry): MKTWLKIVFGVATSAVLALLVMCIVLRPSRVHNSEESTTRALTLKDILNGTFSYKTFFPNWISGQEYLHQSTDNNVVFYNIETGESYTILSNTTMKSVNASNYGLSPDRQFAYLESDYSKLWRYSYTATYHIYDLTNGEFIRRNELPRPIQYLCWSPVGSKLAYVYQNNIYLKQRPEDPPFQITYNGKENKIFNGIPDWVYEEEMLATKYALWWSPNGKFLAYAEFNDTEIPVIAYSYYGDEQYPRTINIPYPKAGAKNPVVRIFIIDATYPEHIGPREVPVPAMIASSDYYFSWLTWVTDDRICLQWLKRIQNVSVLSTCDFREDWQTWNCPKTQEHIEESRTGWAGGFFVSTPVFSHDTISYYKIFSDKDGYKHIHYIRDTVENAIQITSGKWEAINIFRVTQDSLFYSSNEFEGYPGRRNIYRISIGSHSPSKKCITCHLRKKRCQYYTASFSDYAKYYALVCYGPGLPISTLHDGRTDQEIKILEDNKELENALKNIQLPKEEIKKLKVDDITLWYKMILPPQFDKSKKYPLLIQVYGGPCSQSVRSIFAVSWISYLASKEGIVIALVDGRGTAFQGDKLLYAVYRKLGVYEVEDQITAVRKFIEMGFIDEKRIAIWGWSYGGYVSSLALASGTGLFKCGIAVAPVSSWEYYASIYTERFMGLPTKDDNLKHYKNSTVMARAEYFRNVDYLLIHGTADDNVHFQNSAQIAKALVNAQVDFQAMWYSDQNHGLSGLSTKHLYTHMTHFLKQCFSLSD

[4] = Half life in rat at 1 mg/kg, iv and 2 mg/kg, po; assay type: ADME, organism-based; details: in vivo
Outline: (§1)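 Rats received 1 mg/kg iv plus 2 mg/kg po, or 0.4 mg/kg iv alone. Plasma clearance is reported in ml/min/kg, half-life in h, and AUC normalized to dose in µM h/mg/kg.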

[5] = Plasma clearance in rat at 1 mg/kg, iv and 2 mg/kg, po; assay type: ADME, organism-based; outline: as §1
[6] = tested on: Rattus norvegicus; test: Dose normalized AUC in rat at 1 mg/kg, iv and 2 mg/kg, po; assay type: ADME, organism-based; details: in vivo; outline: as §1
[7] = target: Voltage-dependent L-type calcium channel subunit alpha-1C (Homo sapiens, UniProt Q13936); test: […]
Chain of Voltage-dependent L-type calcium channel subunit alpha-1C (Q13936 whole entry): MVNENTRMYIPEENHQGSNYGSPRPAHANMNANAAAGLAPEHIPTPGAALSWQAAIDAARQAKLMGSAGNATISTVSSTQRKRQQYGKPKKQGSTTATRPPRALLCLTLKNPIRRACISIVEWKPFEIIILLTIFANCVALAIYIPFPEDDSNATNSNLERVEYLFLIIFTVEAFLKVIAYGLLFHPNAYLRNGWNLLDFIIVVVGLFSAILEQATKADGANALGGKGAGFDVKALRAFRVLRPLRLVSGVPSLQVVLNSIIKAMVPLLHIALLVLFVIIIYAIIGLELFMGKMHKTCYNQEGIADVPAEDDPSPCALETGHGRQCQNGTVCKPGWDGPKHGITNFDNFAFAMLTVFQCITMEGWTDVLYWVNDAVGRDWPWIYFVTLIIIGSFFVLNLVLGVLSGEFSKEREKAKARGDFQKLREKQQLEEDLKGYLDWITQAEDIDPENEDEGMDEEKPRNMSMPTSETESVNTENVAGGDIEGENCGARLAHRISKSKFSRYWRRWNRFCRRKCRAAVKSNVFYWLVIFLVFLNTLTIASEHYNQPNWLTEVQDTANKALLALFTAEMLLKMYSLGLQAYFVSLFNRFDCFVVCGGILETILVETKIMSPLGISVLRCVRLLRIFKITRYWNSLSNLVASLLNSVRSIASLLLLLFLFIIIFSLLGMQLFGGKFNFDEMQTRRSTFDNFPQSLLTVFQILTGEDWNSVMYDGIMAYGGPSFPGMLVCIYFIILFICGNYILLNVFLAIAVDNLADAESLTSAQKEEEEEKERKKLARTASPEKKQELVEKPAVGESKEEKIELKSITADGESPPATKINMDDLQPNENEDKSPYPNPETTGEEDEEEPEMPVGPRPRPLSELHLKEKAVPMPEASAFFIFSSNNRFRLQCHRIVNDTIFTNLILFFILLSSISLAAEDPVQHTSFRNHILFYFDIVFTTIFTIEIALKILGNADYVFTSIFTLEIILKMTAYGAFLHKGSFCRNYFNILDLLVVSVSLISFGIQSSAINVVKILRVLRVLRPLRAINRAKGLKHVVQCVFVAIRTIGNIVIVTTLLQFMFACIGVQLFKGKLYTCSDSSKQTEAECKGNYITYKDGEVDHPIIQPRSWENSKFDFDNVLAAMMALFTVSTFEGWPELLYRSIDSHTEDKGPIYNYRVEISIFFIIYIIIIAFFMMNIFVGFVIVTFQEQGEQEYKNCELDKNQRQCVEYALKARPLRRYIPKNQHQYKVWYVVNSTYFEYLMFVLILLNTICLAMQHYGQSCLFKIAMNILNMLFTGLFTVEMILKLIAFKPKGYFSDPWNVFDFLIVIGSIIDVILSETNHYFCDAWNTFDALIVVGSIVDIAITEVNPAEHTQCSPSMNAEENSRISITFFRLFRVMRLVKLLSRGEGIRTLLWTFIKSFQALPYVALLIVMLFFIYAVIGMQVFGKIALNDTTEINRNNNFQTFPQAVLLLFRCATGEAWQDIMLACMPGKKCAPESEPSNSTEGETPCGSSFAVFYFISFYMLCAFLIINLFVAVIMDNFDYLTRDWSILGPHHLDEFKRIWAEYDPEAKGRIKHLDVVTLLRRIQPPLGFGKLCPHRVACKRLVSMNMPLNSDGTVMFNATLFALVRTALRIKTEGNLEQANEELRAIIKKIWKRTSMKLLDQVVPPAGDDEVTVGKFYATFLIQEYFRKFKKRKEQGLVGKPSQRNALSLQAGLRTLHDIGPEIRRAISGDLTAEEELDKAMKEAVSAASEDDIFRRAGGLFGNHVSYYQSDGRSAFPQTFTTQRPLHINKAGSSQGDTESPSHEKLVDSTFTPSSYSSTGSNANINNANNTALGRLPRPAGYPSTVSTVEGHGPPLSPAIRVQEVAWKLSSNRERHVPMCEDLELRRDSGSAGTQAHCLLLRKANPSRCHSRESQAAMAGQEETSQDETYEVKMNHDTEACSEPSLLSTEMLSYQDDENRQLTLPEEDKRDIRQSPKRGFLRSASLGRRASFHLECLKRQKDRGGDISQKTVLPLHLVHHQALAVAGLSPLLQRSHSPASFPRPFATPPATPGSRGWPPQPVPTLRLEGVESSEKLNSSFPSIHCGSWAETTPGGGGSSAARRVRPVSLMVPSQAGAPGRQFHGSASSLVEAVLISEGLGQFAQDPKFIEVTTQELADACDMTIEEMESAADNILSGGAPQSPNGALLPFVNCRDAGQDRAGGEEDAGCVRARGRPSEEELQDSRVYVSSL

[8] = Plasma clearance in dog at 1 mg/kg, iv and 2 mg/kg, po; assay type: ADME, organism-based, Canis lupus familiaris
[9] = Half life in dog at 1 mg/kg, iv and 2 mg/kg, po; assay type: ADME, organism-based, Canis lupus familiaris; details: in vivo
[10] = tested on: Canis familiaris; test: Dose normalized AUC in dog at 1 mg/kg, iv and 2 mg/kg, po; assay type: ADME, organism-based, Canis lupus familiaris; details: in vivo
Outline: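 Dogs were dosed 1 mg/kg iv and 2 mg/kg po. AUC is reported normalized to dose in µM h/mg/kg.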

[11] = Oral bioavailability in dog at 2 mg/kg; assay type: ADME, organism-based, Canis lupus familiaris; details: in vivo
[12] = target: Voltage-gated inwardly rectifying potassium channel KCNH2 (Homo sapiens, UniProt Q12809); test: Inhibition of human ERG assessed as reduction in IKr current
Chain of Voltage-gated inwardly rectifying potassium channel KCNH2 (Q12809 whole entry): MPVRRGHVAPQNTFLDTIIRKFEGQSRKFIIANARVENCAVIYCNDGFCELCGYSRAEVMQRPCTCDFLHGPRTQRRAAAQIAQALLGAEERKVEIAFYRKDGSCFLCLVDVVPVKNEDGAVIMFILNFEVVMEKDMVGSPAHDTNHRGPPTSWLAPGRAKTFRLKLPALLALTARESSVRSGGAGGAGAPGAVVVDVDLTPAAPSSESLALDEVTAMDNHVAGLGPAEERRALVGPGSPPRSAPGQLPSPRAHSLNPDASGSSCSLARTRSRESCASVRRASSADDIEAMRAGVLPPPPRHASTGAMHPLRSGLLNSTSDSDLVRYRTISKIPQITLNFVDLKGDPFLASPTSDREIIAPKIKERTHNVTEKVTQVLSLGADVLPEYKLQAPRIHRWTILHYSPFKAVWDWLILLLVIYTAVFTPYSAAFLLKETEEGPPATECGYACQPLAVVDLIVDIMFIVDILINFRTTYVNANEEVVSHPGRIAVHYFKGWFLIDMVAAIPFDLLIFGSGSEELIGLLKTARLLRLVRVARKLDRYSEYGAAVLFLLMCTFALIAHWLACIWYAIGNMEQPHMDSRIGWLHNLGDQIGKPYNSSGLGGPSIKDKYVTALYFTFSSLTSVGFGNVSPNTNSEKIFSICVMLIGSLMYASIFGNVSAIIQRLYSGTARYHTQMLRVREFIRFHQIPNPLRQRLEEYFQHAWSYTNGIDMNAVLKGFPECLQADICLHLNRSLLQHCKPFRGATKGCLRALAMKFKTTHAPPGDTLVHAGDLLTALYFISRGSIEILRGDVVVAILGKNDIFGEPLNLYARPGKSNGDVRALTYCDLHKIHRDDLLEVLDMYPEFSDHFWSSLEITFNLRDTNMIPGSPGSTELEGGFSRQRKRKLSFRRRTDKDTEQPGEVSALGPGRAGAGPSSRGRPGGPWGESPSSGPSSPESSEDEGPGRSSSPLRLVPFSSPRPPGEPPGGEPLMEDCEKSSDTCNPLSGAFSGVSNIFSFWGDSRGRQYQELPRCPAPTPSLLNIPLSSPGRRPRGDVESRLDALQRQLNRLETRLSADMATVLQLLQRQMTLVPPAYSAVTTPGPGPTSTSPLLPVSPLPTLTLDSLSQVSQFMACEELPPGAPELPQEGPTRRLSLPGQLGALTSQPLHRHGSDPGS

[13] = Oral bioavailability in rat at 2 mg/kg; assay type: ADME, organism-based; details: in vivo; outline: as §1

Chain of Dipeptidyl peptidase 8 (Q6V1X1 whole entry): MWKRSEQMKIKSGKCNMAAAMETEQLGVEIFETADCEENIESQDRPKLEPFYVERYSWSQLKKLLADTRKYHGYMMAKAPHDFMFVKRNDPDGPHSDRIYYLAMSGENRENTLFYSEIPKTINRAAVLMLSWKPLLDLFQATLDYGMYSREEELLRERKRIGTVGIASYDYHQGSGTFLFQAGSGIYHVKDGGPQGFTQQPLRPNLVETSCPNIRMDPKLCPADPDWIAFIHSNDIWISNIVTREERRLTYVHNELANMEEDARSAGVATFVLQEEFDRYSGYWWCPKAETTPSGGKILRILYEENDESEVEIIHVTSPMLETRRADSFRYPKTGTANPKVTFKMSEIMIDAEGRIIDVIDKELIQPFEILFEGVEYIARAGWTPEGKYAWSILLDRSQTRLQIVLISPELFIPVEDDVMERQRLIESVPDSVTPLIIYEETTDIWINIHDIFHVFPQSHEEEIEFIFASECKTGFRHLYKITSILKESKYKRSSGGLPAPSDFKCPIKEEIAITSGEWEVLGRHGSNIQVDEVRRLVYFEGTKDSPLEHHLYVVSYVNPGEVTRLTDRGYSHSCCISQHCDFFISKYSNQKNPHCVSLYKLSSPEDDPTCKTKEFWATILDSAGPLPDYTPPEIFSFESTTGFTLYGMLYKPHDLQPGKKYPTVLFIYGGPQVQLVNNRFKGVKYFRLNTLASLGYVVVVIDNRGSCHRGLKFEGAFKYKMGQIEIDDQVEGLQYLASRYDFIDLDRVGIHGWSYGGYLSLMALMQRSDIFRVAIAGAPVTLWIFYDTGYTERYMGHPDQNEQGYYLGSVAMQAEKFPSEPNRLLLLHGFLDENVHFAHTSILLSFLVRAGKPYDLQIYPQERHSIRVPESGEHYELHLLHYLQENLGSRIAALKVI

| Compound | IC50 [1] [µM] | IC50 [2] [µM] | IC50 [3] [µM] | half-life [4] [h] | clearance [5] [mL/min/kg] | AUC/dose [6] [µM·h/mg/kg] | other results |
| --- | --- | --- | --- | --- | --- | --- | --- |
| CC(C)S(=O)(=O)c1n[nH]c2c1CN([C@H]1CO[C@H](c3cc(F)ccc3F)[C@@H](N)C1)C2 | > 100 | > 100 | 16 | – | – | – | – |
| CCC(=O)Nc1n[nH]c2c1CN([C@H]1CO[C@H](c3cc(F)ccc3F)[C@@H](N)C1)C2 | > 100 | > 100 | 47 | 2.2 | 60 | 0.7 | – |
| N[C@H]1C[C@@H](N2Cc3[nH]nc(NS(=O)(=O)C4CC4)c3C2)CO[C@@H]1c1cc(F)ccc1F | > 100 | – | 3.8 | 1.5 | 24 | 1.6 | – |
| CCCS(=O)(=O)n1cc2c(n1)CN([C@H]1CO[C@H](c3cc(F)ccc3F)[C@@H](N)C1)C2 | > 100 | > 100 | > 100 | – | – | – | – |
| N[C@H]1C[C@@H](N2Cc3cn(S(=O)(=O)C4CC4)nc3C2)CO[C@@H]1c1cc(F)ccc1F | – | > 100 | > 100 | 6.2 | 0.9 | 47 | IC50 [7]: > 30 µM; clearance [8]: 1.6 mL/min/kg; half-life [9]: 17 h; AUC/dose [10]: 25 µM·h/mg/kg; bioavailability [11]: 90% |
| CS(=O)(=O)n1cc2c(n1)CN([C@H]1CO[C@H](c3cc(F)ccc3F)[C@@H](N)C1)C2 [OMARIGLIPTIN] | > 100 | > 100 | > 100 | – | – | 48 | IC50 [7]: > 30 µM; clearance [8]: 0.9 mL/min/kg; half-life [9]: 22 h; AUC/dose [10]: 54 µM·h/mg/kg; bioavailability [11]: 100% |
| CS(=O)(=O)Nc1n[nH]c2c1CN([C@H]1CO[C@H](c3cc(F)ccc3F)[C@@H](N)C1)C2 | > 100 | > 100 | 8.8 | 2 | 16 | 2.5 | – |
| N[C@H]1C[C@@H](N2Cc3[nH]nc(S(=O)(=O)c4ccccc4)c3C2)CO[C@@H]1c1cc(F)ccc1F | – | – | 14 | – | – | – | – |
| N[C@H]1C[C@@H](N2Cc3cn(S(=O)(=O)C4CCCC4)nc3C2)CO[C@@H]1c1cc(F)ccc1F | – | – | 50 | 1.5 | 41 | 0.9 | – |
| N[C@H]1C[C@@H](N2Cc3[nH]nc(NS(=O)(=O)c4c[nH]cn4)c3C2)CO[C@@H]1c1cc(F)ccc1F | – | – | 6.3 | – | – | – | – |
| N[C@H]1C[C@@H](N2Cc3[nH]nc(NC(=O)c4ccncc4)c3C2)CO[C@@H]1c1cc(F)ccc1F | > 100 | – | 27 | – | – | – | – |
| N[C@H]1C[C@@H](N2Cc3cn(S(=O)(=O)c4ccccc4)nc3C2)CO[C@@H]1c1cc(F)ccc1F | – | – | > 100 | – | – | – | – |
| N[C@H]1C[C@@H](N2Cc3cnn(S(=O)(=O)C4CCCC4)c3C2)CO[C@@H]1c1cc(F)ccc1F | > 100 | > 100 | 26 | 0.5 | 96 | 0.4 | – |
| CCS(=O)(=O)Nc1n[nH]c2c1CN([C@H]1CO[C@H](c3cc(F)ccc3F)[C@@H](N)C1)C2 | – | – | 32 | 2.1 | 12 | 3.4 | – |
| N[C@H]1C[C@@H](N2Cc3cn(S(=O)(=O)C(F)(F)F)nc3C2)CO[C@@H]1c1cc(F)ccc1F | > 100 | > 100 | > 100 | – | – | – | – |
| N[C@H]1C[C@@H](N2Cc3cn[nH]c3C2)CO[C@@H]1c1cc(F)ccc1F | – | – | > 100 | – | – | – | IC50 [7]: > 30 µM; IC50 [12]: > 30 µM; AUC/dose [10]: 16 µM·h/mg/kg |
| CS(=O)(=O)c1n[nH]c2c1CN([C@H]1CO[C@H](c3cc(F)ccc3F)[C@@H](N)C1)C2 | > 100 | – | 20 | – | – | – | – |
| N[C@H]1C[C@@H](N2Cc3[nH]nc(NS(=O)(=O)Cc4ccncc4)c3C2)CO[C@@H]1c1cc(F)ccc1F | – | > 100 | 60 | – | – | – | – |
| N[C@H]1C[C@@H](N2Cc3[nH]nc(NC(=O)C4CC4)c3C2)CO[C@@H]1c1cc(F)ccc1F | > 100 | > 100 | 22 | 5.5 | 64 | 0.6 | – |
| Cn1cnc(S(=O)(=O)n2ncc3c2CN([C@H]2CO[C@H](c4cc(F)ccc4F)[C@@H](N)C2)C3)c1 | – | – | 45 | – | – | – | – |
| N[C@H]1C[C@@H](N2Cc3[nH]nc(NS(=O)(=O)CC(F)(F)F)c3C2)CO[C@@H]1c1cc(F)ccc1F | > 100 | > 100 | 32 | – | – | – | – |
| CC(C)S(=O)(=O)n1cc2c(n1)CN([C@H]1CO[C@H](c3cc(F)ccc3F)[C@@H](N)C1)C2 | > 100 | > 100 | > 100 | 1.3 | 7 | 5.6 | bioavailability [13]: 93% |
| Cn1cnc(S(=O)(=O)n2cc3c(n2)CN([C@H]2CO[C@H](c4cc(F)ccc4F)[C@@H](N)C2)C3)c1 | – | – | 95 | – | – | – | – |
| N[C@H]1C[C@@H](N2Cc3cnn(S(=O)(=O)C4CC4)c3C2)CO[C@@H]1c1cc(F)ccc1F | – | > 100 | 54 | 1.6 | 24 | 1.7 | bioavailability [13]: 79% |
| CCS(=O)(=O)n1cc2c(n1)CN([C@H]1CO[C@H](c3cc(F)ccc3F)[C@@H](N)C1)C2 | > 100 | > 100 | 69 | 5.2 | 1.6 | 22 | IC50 [7]: > 30 µM; bioavailability [13]: 84%; IC50 [12]: > 60 µM; clearance [8]: 3.3 mL/min/kg; half-life [9]: 13 h; AUC/dose [10]: 25 µM·h/mg/kg; bioavailability [11]: 100% |
| N[C@H]1C[C@@H](N2Cc3[nH]nc(NC(=O)c4nccs4)c3C2)CO[C@@H]1c1cc(F)ccc1F | – | – | 40 | – | – | – | – |
| N[C@H]1C[C@@H](N2Cc3cn(S(=O)(=O)c4cccc(C(F)(F)F)c4)nc3C2)CO[C@@H]1c1cc(F)ccc1F | > 100 | – | > 100 | – | – | – | – |

From ChEMBL document CHEMBL3734760 (Bioorg Med Chem Lett, 2015)
